Test: Cytotoxicity in HFF cells after 72 hrs by trypan blue exclusion assay
Assay type: cell-based
Conditions: human
Procedure, shortened: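 Human normal fibroblasts, 2 × 10⁵ per well, seeded in RPMI 1640 with 10% fetal calf serum plus penicillin and streptomycin at 37 °C under CO₂. Compound added after 24 h. Living cells counted at 72 h by trypan blue exclusion, expressed as percent of control proliferation; GI50 derived.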

## CCCCOc1ccc(NC(=O)n2nc(N)c3cc(N)ccc32)cc1
  GI50 at 72 h: 32 µM

Source: ChEMBL document CHEMBL1649392, “Synthesis of substituted 3-amino-N-phenyl-1H-indazole-1-carboxamides endowed with antiproliferative activity” (Eur J Med Chem, 2011)
